Measurements taken from ChEMBL document CHEMBL1154198, “Chemical genetics of Plasmodium falciparum” (Nature, 2010).

Experiments:
Plasmodium falciparum [1] = experiment: ST_JUDE: Cytotoxicity against Plasmodium falciparum D10 transfected with yeast DHOD; type: functional, organism-based
Plasmodium falciparum [2] = experiment: ST_JUDE: Cytotoxicity against Plasmodium falciparum 3D7; type: functional, organism-based
In short: (§1)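 Asexual P. falciparum grown in human erythrocytes, exposed to compounds for 72 h, and growth read as the DNA quantity in treated versus control cultures. Dose-response run at 12 concentrations from 10 μM to 5 nM.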

Trypanosoma brucei = experiment: ST_JUDE: Cytotoxicity using luciferase to measure ATP as an indicator of the viability of Trypanosoma brucei; type: functional, organism-based
Plasmodium falciparum [3] = experiment: ST_JUDE: Cytotoxicity against Plasmodium falciparum W2; type: functional, organism-based
[4] = ST_JUDE: Cytotoxicity using luciferase to measure ATP as an indicator of the viability of human foreskin fibroblast cells (BJ); type: toxicity, cell-based
Toxoplasma gondii = experiment: ST_JUDE: Growth inhibition of to Toxoplasma gondii, in human U-2OS cells, as measured by luciferase.; type: functional, organism-based; details: RH, U2OS
In short: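 T. gondii parasites engineered to express luciferase; drug sensitivity read by luminescence.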

Plasmodium falciparum [5] = experiment: ST_JUDE: Plasmodium falciparum 3D7 EC50 (uM) as measured by SYBR green dye; type: functional, organism-based
[6] = ST_JUDE: Cytotoxicity using luciferase to measure ATP as an indicator of the viability of human epithelial hepatocellular carcinoma cells (HepG2); type: toxicity, cell-based
Plasmodium falciparum [7] = experiment: ST_JUDE: Cytotoxicity against Plasmodium falciparum V1/S; type: functional, organism-based
Plasmodium falciparum [8] = experiment: ST_JUDE: Cytotoxicity against Plasmodium falciparum Dd2; type: functional, organism-based
Plasmodium falciparum [9] = experiment: ST_JUDE: Cytotoxicity against Plasmodium falciparum K1; type: functional, organism-based; in short: as §1
Plasmodium falciparum [10] = experiment: ST_JUDE: Plasmodium falciparum K1 EC50 (uM) as measured by SYBR green dye; type: functional, organism-based
[11] = ST_JUDE: Cytotoxicity using luciferase to measure ATP as an indicator of the viability of human epithelial embryonic kidney cells (HEK293); type: toxicity, cell-based
Leishmania major = experiment: ST_JUDE: Cytotoxicity using Alamar Blue to measure viability of Leishmania major; type: functional, organism-based
In short: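 L. major promastigotes; drug susceptibility read with Alamar Blue.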

[12] = ST_JUDE: Cytotoxicity using luciferase to measure ATP as an indicator of the viability of human Burkitt''s lymphoma lymphoblast cells (Raji); type: toxicity, cell-based
Plasmodium falciparum [13] = experiment: ST_JUDE: Cytotoxicity against Plasmodium falciparum SB-A6; type: functional, organism-based

| SMILES | EC50 (Plasmodium falciparum [1]) [µM] | EC50 (Plasmodium falciparum [2]) [µM] | EC50 (Trypanosoma brucei) [µM] | EC50 (Plasmodium falciparum [3]) [µM] | EC50 [4] [µM] | EC50 (Toxoplasma gondii) [µM] | EC50 (Plasmodium falciparum [5]) [µM] | EC50 [6] [µM] | EC50 (Plasmodium falciparum [7]) [µM] | EC50 (Plasmodium falciparum [8]) [µM] | EC50 (Plasmodium falciparum [9]) [µM] | EC50 (Plasmodium falciparum [10]) [µM] | EC50 [11] [µM] | EC50 (Leishmania major) [µM] | EC50 [12] [µM] | EC50 (Plasmodium falciparum [13]) [µM] |
| --- | --- | --- | --- | --- | --- | --- | --- | --- | --- | --- | --- | --- | --- | --- | --- | --- |
| CCN(CC)CCn1c(=N)n(CC(O)c2ccc(Cl)c(Cl)c2)c2ccccc21 (stereo not drawn) | 0.842 | 0.804 | 4.96 | 0.722 | > 43.1 | 9.01 | 0.907 | 7.18 | 1.11 | 0.48 | 1.03 | 0.761 | 30.7 | > 18.4 | > 43.1 | 1.07 |
| OC(CNC1CCCC1)Cn1c2ccccc2c2ccccc21 (stereo not drawn) | 2.69 | 1.69 | 3.41 | 0.879 | 20.3 | > 22.2 | 1.08 | 14.8 | 0.813 | 0.889 | 0.62 | 0.163 | 31.5 | > 17.4 | > 40.6 | 3.17 |
| CC(C)(C)NC(=O)c1cn(C2CCCCC2)cc(C(=O)NC2CCN(Cc3ccccc3)C2)c1=O (stereo not drawn) | 1.53 | 0.787 | 19.9 | 2.14 | > 28.7 | > 15.7 | 0.658 | > 28.7 | 4.84 | 0.507 | 1.98 | 4.09 | > 28.7 | > 12.3 | > 28.7 | 0.704 |
| c1ccc(CCNc2ccnc3cc4ccccc4cc23)cc1 | 1 | 0.267 | 2.88 | 0.674 | 6.62 | > 17 | 0.121 | 1.32 | 0.833 | 0.15 | 0.671 | 0.191 | 7.19 | > 13.3 | 9.53 | 0.171 |
| COCCO/C(O)=C1\C(C)=NC2=C(C(=O)CC(c3ccc(OC)c(OC)c3)C2)C1c1ccccc1F (stereo not drawn) | 0.553 | 0.498 | > 38.3 | 1.35 | > 39.9 | > 21.9 | 0.717 | > 39.9 | 0.406 | 0.97 | 0.314 | 0.551 | > 39.9 | > 17.1 | > 39.9 | 0.313 |
| Oc1ccc(Br)cc1CN1CCN(C2CC3CCC2C3)CC1 (stereo not drawn) | 0.864 | 0.501 | > 36.6 | 0.519 | > 38.2 | > 20.9 | 0.289 | > 38.2 | 0.29 | 0.285 | 0.131 | 0.181 | > 38.2 | > 16.4 | > 38.2 | 0.953 |
| CCO/C(O)=C1\C(C)=NC2=C(C(=O)CC(c3ccc(OC)c(OC)c3)C2)C1c1ccccc1Cl (stereo not drawn) | 0.0573 | 0.0702 | 9.64 | 0.0165 | > 44.6 | > 24.4 | 0.0604 | > 44.6 | 0.118 | 0.0608 | 0.0913 | 0.138 | > 44.6 | > 19.1 | > 44.6 | 0.0561 |
| CCOC(=O)C1(Cc2cccc(F)c2)CCN(Cc2ccccc2O)CC1 | 1.42 | 1.2 | 25.3 | 1.01 | > 52.6 | > 28.8 | 0.347 | > 52.6 | 1.27 | 0.679 | 0.402 | 0.284 | > 52.6 | > 22.5 | > 52.6 | 1.2 |
| Cc1ccc(NC(=O)C2c3ccccc3C(=O)N(CC(C)C)C2c2cccs2)cc1C (stereo not drawn) | 0.182 | 0.208 | 6.31 | 3.81 | > 41.2 | > 22.6 | 0.0631 | > 41.2 | 0.348 | 0.323 | 0.182 | 0.129 | > 41.2 | > 17.6 | > 41.2 | 0.232 |
| CCCO/C(O)=C1\C(C)=NC2=C(C(=O)CC(c3ccc(OC)cc3)C2)C1c1ccccc1Cl (stereo not drawn) | 0.188 | 0.373 | 5.09 | 0.0889 | > 41.9 | > 22.9 | 0.713 | > 41.9 | 0.173 | 0.301 | 0.16 | 0.466 | > 41.9 | > 17.9 | > 41.9 | 0.167 |
| CC1=NC2=C(C(=O)CC(c3ccc(Cl)cc3)C2)C(c2ccc(F)cc2)/C1=C(\O)OC(C)C (stereo not drawn) | 0.649 | 0.989 | 1.56 | 0.655 | > 39.8 | > 21.8 | 0.775 | > 39.8 | 0.821 | 1.3 | 0.436 | 0.779 | > 39.8 | > 17 | > 39.8 | 0.46 |
| Cc1oc2c(c1C(=O)NCCC(C)C)C(=O)c1ccccc1C2=O | 0.842 | 1.23 | 2.38 | > 10.9 | > 42.5 | > 23.3 | 7.61 | > 42.5 | > 10.9 | 2.34 | 1.17 | 0.424 | > 42.5 | > 18.2 | > 42.5 | 1.12 |
| CCN1/C(=C/c2cccc[n+]2C)C=Cc2cc(C)ccc21 | 1.54 | 1.5 | 7.21 | > 8.27 | > 32.2 | > 17.6 | 0.439 | > 32.2 | > 8.27 | 1.7 | 1.89 | 0.325 | > 32.2 | 0.107 | > 32.2 | 2.05 |
